High-throughput results: PubChem, Johns Hopkins Ion Channel Center
Most compounds without a hit are left out; they make up all but 3.5% or so of the library.
RGS4 inh – human RGS4 inhibition | P49798 | HEK293 M3R/RGS4 inducible, Fluo-4 calcium flux; stronger effect = higher value; triggered by carbachol at its EC20 | B-score at 10 µM | actives 0.45% (n = 310,000);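 active = B-score, a plate-corrected calcium signal, over three deviations above library mean, with baseline fluorescence within five deviations of library mean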;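 also: RGS4 expression induced by doxycycline in cells with stable M3 receptor; B-score is computed from the integrated fluorescence ratio over baseline after carbachol; higher B-score means a larger calcium signal and so more RGS4 inhibition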
Target sequence (P49798 whole entry, looked up): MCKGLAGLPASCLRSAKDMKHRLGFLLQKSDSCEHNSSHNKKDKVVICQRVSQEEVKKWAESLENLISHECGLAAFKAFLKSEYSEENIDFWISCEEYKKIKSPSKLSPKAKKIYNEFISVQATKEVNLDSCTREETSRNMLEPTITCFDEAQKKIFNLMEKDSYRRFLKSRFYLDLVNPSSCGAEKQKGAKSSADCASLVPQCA
MrgX1 agonist – activates human MrgX1 receptor signaling; MrgX1-HEK293 cells, Fluo-4 calcium fluorescence, agonist mode; stronger effect = higher value; AID 588627; B-score at 10 µM; actives 0.44% (n = 310,000); Q96LB2;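 active = calcium response B-score plate-corrected fluorescence ratio at least 3 library SD, with starting fluorescence B-score inside 5 SD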
Target sequence (Q96LB2 whole entry, looked up): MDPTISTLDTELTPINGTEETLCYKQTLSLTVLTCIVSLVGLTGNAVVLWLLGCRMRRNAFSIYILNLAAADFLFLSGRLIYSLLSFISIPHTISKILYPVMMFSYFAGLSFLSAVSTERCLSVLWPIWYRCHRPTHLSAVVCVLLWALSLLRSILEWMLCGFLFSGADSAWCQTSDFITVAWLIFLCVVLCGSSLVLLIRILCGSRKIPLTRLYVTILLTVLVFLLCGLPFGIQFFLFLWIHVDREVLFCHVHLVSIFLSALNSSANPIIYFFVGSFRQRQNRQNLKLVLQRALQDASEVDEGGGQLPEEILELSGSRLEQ
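System: HEK293 cells stably expressing human MrgX1 receptor; Dosing: test compound in the initial addition of three; Schedule: overnight plating, then 30 min 37 °C plus 30 min room-temperature dye loading; Detection: kinetic calcium dye fluorescence, Fluo-4 NW; Controls: per-plate positive and negative controls for Z′ factor.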
RGS4 act – RGS4 potentiation or activation | HEK293 M3R/inducible RGS4, carbachol calcium flux Fluo4; stronger effect = lower value | B-score at 10 µM | actives 0.92% (n = 310,000) | AID 463111;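 active = B-score of the integrated calcium signal more than 4 SD below the library mean, with starting fluorescence not abnormally high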;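 also: negative B-score means reduced calcium response which marks RGS4 activation or potentiation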
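Also added: carbachol at ECmax as muscarinic agonist stimulus; Assay system: HEK293 cells with stable M3R and inducible RGS4; Timing: overnight RGS4 induction, 30 min dye load 37 °C, 20 min compound RT; Measured by: Fluo4-AM (2 µM) calcium-flux fluorescence, kinetic read.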
MrgX1 antag – blocks BAM8-22 activation of human MrgX1 receptor; Q96LB2; MRGX1-HEK293 calcium flux, Fluo-4, BAM8-22 antagonism; stronger effect = lower value; actives 1.3% (n = 310,000); AID 588676; B-score at 10 µM;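 active = calcium-response B-score plate-corrected more than 3 library SD below zero, starting fluorescence within 5 deviations, no agonist response on first addition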;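 also: peak minus trough fluorescence over baseline after final BAM8-22 challenge near maximal dose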
MrgX1 PAM – human MrgX1 positive allosteric modulation, primary screen. Q96LB2. MrgX1-HEK293, Fluo-4 calcium flux, FDSS; stronger effect = higher value. B-score at 10 µM. actives 0.63% (n = 310,000);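 active = plate-corrected calcium response at least 3 library SD above typical, normal starting fluorescence, not activating the receptor alone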;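 also: compound read alongside a low EC10 to EC30 dose of BAM8-22 agonist; peak minus trough fluorescence over baseline measured at the second addition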
MrgX1 ag reconf – human MrgX1 agonism, re-confirmation screen. activation, % at 10 µM. actives 78% (n = 600). MrgX1-HEK293, Fluo-4 calcium fluorescence, FDSS. shares compounds with MrgX1 agonist. AID 602412;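 active = calcium signal rise, corrected for plate position, at least 3 library SD high, with starting brightness within 5 such deviations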
HEK293 Ca flux – counter-screen for MrgX1 antagonists: effect in parental HEK293 cells; fluorescence ratio F(max-min)/F0 at 10 µM; shares compounds with MrgX1 antag; actives 2% (n = 4,000); Fluo-4 calcium fluorescence, FDSS;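 active = duplicate-averaged calcium fluorescence ratio at least three times the standard deviation of buffer wells, a nonspecific response in parental cells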
HEK293 Ca counter – counter-screen for MrgX1 allosteric activators: effect in parental HEK293 cells; fluorescence ratio F(max-min)/F0 at 10 µM; parental HEK293 calcium flux, Fluo-4 fluorescence ratio; stronger effect = higher value; actives 0.4% (n = 4,000); shares compounds with MrgX1 antag;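 active = calcium fluorescence ratio, averaged over duplicates, at least 3 SD of the buffer-well ratio, meaning a nonspecific response in receptor-free cells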;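 also: untransfected parental HEK293 lacking MrgX1 used as counterscreen for MrgX1 allosteric activators; fluorescence change taken during the second addition on a kinetic imager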
HEK293 Ca cntr2 – counter-screen for MrgX1 activators: effect in parental HEK293 cells | shares compounds with MrgX1 antag | Fluo-4 calcium fluorescence (FDSS); stronger effect = higher value | fluorescence ratio F(max-min)/F0 at 10 µM | actives 8.7% (n = 4,000);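 active = calcium fluorescence ratio at least three times the spread of buffer wells, meaning a non-specific response in parental cells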
Large screens that a line does not name were inactive (follow-up assays come after a bar, where shown).

CN(C)CCOC1c2ccccc2CCc2ccc3ccccc3c21 (stereo not given)	MrgX1 agonist 57 | MrgX1 ag reconf 142% | HEK293 Ca flux inactive | HEK293 Ca counter inactive | HEK293 Ca cntr2 inactive
O=C(Nc1cccnc1)c1cc(-c2ccccc2)on1	none
CSc1ccc(C2NC(=O)c3c(sc4c3CCN(C)C4)N2)cc1 (stereo not given)	MrgX1 agonist 28 | MrgX1 ag reconf 101% | HEK293 Ca flux inactive | HEK293 Ca counter inactive | HEK293 Ca cntr2 inactive
Cc1ccccc1C(=O)Nc1ccnn1C1CCN(Cc2ccc(CO)o2)CC1	none
O=C(N/N=C/c1cccc([N+](=O)[O-])c1O)C(O)(c1ccccc1)c1ccccc1	MrgX1 agonist 66 | MrgX1 ag reconf 116% | HEK293 Ca flux inactive | HEK293 Ca counter inactive | HEK293 Ca cntr2 inactive
O=C(O)c1cc([N+](=O)[O-])ccc1N1CCCCC1	none
O=C(Nc1nnc(-c2ccccc2)o1)c1cc(Cl)sc1Cl	MrgX1 agonist 43 | MrgX1 ag reconf 442% | HEK293 Ca flux inactive | HEK293 Ca counter inactive | HEK293 Ca cntr2 88
Cc1ccc(NC(=O)c2ccc(S(=O)(=O)N3CCCC3)cc2)nc1	none
O=C(CSc1ncnc2ccccc12)c1cccs1	MrgX1 agonist 29 | MrgX1 ag reconf inactive | HEK293 Ca flux inactive | HEK293 Ca counter inactive | HEK293 Ca cntr2 inactive
O=C(Nc1ccccc1)Nc1ccc2ccccc2c1	MrgX1 agonist 34 | MrgX1 ag reconf inactive | HEK293 Ca flux inactive | HEK293 Ca counter inactive | HEK293 Ca cntr2 inactive
O=C(Cc1c2ccccc2nc2ccccc12)c1ccccc1	MrgX1 agonist 31 | MrgX1 ag reconf inactive | HEK293 Ca flux inactive | HEK293 Ca counter inactive | HEK293 Ca cntr2 inactive
COc1ccccc1Oc1ccc(S(=O)(=O)N2CCCCC2C)cc1 (stereo not given)	none
COCCn1c(C)cc(C(=O)CSc2nc(C)c(C)c(C)n2)c1C	none
COc1cc(/C=C(\C#N)C(=O)c2c[nH]c3ccccc23)cc(OC)c1O	MrgX1 agonist 70 | MrgX1 ag reconf 461% | HEK293 Ca flux inactive | HEK293 Ca counter inactive | HEK293 Ca cntr2 105
CCOC(=O)c1csc(NC(=O)C2=COCCO2)n1	none
CC(Oc1ccc(Br)cc1)C(=O)N(C)CC(=O)Nc1ccc(N2CCOCC2)cc1 (stereo not given)	none
CC12CCC(C/C1=N/NC(=O)COc1ccccc1Cl)C2(C)C (stereo not given)	none
CCN1CCc2c(sc(NC(=O)c3ccc4ccccc4c3)c2C(N)=O)C1	MrgX1 agonist 44 | MrgX1 ag reconf inactive | HEK293 Ca flux inactive | HEK293 Ca counter inactive | HEK293 Ca cntr2 inactive
CC1CCC(C(=O)c2c(O)c3ccccc3oc2=O)CC1 (stereo not given)	MrgX1 agonist 69 | MrgX1 ag reconf 282% | HEK293 Ca flux inactive | HEK293 Ca counter inactive | HEK293 Ca cntr2 84
Cc1csc(NC(=O)c2cccc(S(=O)(=O)N3CCN(C)CC3)c2)n1	none
O=C(C1Cc2ccccc2CN1S(=O)(=O)c1ccc(F)cc1)N1CCCCC1 (stereo not given)	MrgX1 agonist 33 | MrgX1 ag reconf 243% | HEK293 Ca flux inactive | HEK293 Ca counter inactive | HEK293 Ca cntr2 74
Cc1ccc(CCNC(=O)c2cccc(NC3=NC4CS(=O)(=O)CC4S3)c2)cc1 (stereo not given)	none
COc1ccc(S(=O)(=O)CC(=O)c2cc3cc(Br)ccc3oc2=O)cc1	MrgX1 agonist 70 | MrgX1 ag reconf 326% | HEK293 Ca flux inactive | HEK293 Ca counter inactive | HEK293 Ca cntr2 61
O=C(Nc1ccc(Br)cc1Cl)c1ccc2c(=O)n3c(nc2c1)CCC3	MrgX1 agonist 55 | MrgX1 ag reconf 468% | HEK293 Ca flux inactive | HEK293 Ca counter inactive | HEK293 Ca cntr2 102
COC(=O)c1ccccc1C(=O)N1CCC(CCC(=O)NC2CC2)CC1	none
O=c1c2ccccc2nc(SCc2cccc(F)c2)n1C1CCCC1	MrgX1 agonist 29 | MrgX1 ag reconf 196% | HEK293 Ca flux inactive | HEK293 Ca counter 53 | HEK293 Ca cntr2 inactive
O=C(COc1ccc(CO)cc1)Nc1ccc(F)cc1	none
COc1ccc(-c2csc(NC(=O)CN3C(=O)C4CCCCC4C3=O)n2)cc1OC (stereo not given)	MrgX1 agonist 30 | MrgX1 ag reconf inactive | HEK293 Ca flux inactive | HEK293 Ca counter inactive | HEK293 Ca cntr2 inactive
COc1ccc(Nc2nnc(SCC(=O)Nc3ccc4[nH]c(=O)[nH]c4c3)s2)cc1	none
Cc1ccc(-n2c(CCC(=O)O)ccc2-c2cccs2)cc1C	MrgX1 agonist 29 | MrgX1 ag reconf 216% | HEK293 Ca flux inactive | HEK293 Ca counter inactive | HEK293 Ca cntr2 inactive
O=C(Nc1nnc(-c2ccc(F)cc2)o1)c1cc(Cl)sc1Cl	MrgX1 agonist 114 | MrgX1 ag reconf 527% | HEK293 Ca flux inactive | HEK293 Ca counter inactive | HEK293 Ca cntr2 100
COc1ccc(N=C2S/C(=C\c3ccc(OCC(=O)O)cc3)C(=O)N2CCc2c[nH]c3ccccc23)cc1	none (no result: MrgX1 agonist, MrgX1 antag, MrgX1 PAM)
O=C(COc1ccccc1Cl)NCCCNC(=O)c1ccco1	none
Cc1nc2c([nH]c3ccccc32)c(=O)n1N	none
O=C(Nc1ccc(Cl)cc1Cl)c1ccc2c(=O)n3c(nc2c1)CCC3	MrgX1 agonist 85 | MrgX1 ag reconf 462% | HEK293 Ca flux inactive | HEK293 Ca counter inactive | HEK293 Ca cntr2 107
O=C(NNC(=S)NC(=O)c1ccco1)c1ccc(F)cc1	MrgX1 agonist 69 | MrgX1 ag reconf 201% | HEK293 Ca flux inactive | HEK293 Ca counter inactive | HEK293 Ca cntr2 47
CCOc1ccc(C(C)=O)cc1CSC(=N)N	MrgX1 agonist 30 | MrgX1 ag reconf 164% | HEK293 Ca flux inactive | HEK293 Ca counter inactive | HEK293 Ca cntr2 inactive
CC(OC(=O)CCC1CCCC1)C(=O)Nc1ccccc1[N+](=O)[O-] (stereo not given)	none
Cc1cc(CSC(=N)N)c(CSC(=N)N)cc1C	MrgX1 agonist 91 | MrgX1 ag reconf 246% | HEK293 Ca flux inactive | HEK293 Ca counter inactive | HEK293 Ca cntr2 inactive
Cc1c2ccccc2nc2c(F)c(NCCO)c(F)c(F)c12	MrgX1 agonist 30 | MrgX1 ag reconf inactive | HEK293 Ca flux 0.12 | HEK293 Ca counter inactive | HEK293 Ca cntr2 inactive
CCC(=O)NC(=S)NNC(=O)c1ccc(OC)cc1	none
COc1ccc(OCC(O)CNC(=O)c2sccc2Cl)cc1 (stereo not given)	none
COc1ccc(-c2csc(NC(=O)CSCc3c(C)noc3C)n2)cc1OC	MrgX1 agonist 44 | MrgX1 ag reconf inactive | HEK293 Ca flux inactive | HEK293 Ca counter inactive | HEK293 Ca cntr2 inactive
CC(=O)N=c1sc2ccccc2n1C	none
O=C1ON=C(c2ccccc2)/C1=C\c1ccco1	none
